Source: PubChem BioAssay
PAFAH2 FP inh: PAFAH2 (human) inhibition. 0.99% of 340,000 active. AID 492956. recombinant PAFAH2, FP-rhodamine activity probe, fluorescence polarization. inhibition, % at 3.39 µM;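 active = inhibition above the mean over all tested compounds plus 3 SD, cut at about 30% in these data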;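 also: inhibitors block probe labeling of enzyme so polarization drops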
pPAFAH FP inh: inhibitors of human plasma PAF acetylhydrolase (pPAFAH). 1.5% of 330,000 active. inhibition, % at 3.39 µM. AID 463082. recombinant pPAFAH, FP-rhodamine probe fluorescence polarization. Q13093;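 active = inhibition above the mean inhibition across the screen plus 3 SD, cut at about 25% in these data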;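 also: inhibitors block binding of the rhodamine activity-based probe so polarization drops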
PAFAH1B3 FP inh: inhibitors of human PAFAH1B3; recombinant PAFAH1B3, FP-rhodamine probe, fluorescence polarization; inhibition, % at 3.39 µM; 0.28% of 340,000 active;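 active = inhibition above the screen-wide average of all tested compounds plus 3 SD, cut at about 25% in these data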
Target sequence (Q15102 whole entry, looked up): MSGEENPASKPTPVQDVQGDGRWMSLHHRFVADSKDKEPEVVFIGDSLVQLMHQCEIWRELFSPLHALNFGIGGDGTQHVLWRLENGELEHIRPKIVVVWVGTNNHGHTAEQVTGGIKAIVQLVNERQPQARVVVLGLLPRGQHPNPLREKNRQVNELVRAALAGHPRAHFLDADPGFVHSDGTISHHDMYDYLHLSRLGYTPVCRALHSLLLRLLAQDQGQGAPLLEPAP
PAFAH1B2 FP inh: inhibitors of human PAFAH1B2. P68402. recombinant PAFAH1B2, FP-rhodamine activity probe, fluorescence polarization. inhibition, % at 3.39 µM. 1.2% of 340,000 active. AID 492953;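 active = inhibition above the mean of all tested compounds plus 3 SD, cut at about 24% in these data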
Target sequence (P68402 whole entry, looked up): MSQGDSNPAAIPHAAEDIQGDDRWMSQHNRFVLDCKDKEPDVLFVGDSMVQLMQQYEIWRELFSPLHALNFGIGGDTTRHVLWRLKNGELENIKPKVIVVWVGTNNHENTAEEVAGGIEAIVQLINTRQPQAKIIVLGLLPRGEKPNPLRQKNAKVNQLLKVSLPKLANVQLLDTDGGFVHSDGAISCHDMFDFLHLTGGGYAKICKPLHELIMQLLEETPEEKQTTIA
Apaf1 inhib: human Apaf-1 inhibition. O14727. reconstituted apoptosome caspase-3 activity, DEVD-Rh110 fluorescence. 0.71% of 330,000 active. AID 489030. inhibition, % at 20 µM; active = inhibition of at least 40% at 20 µM
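System: reconstituted apoptosome with Apaf-1, cytochrome c, caspase-9, procaspase-3, dATP; Signal: Rh110 fluorescence intensity; Schedule: 30 min compound preincubation, 50 min activation, room temperature; Reagent: cytochrome c trigger plus (Z-DEVD)2-Rh110 caspase-3 substrate.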
Apaf-1 inh conf: Apaf-1 inhibition, single-dose confirmed; shares compounds with Apaf1 inhib; reconstituted apoptosome, caspase-3 DEVD-Rh110 fluorescence; inhibition, % at 20 µM; 25% of 1,800 active; AID 504614;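 active = mean inhibition of at least 40% at 20 µM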
Rh110 interf inh: interferes with Rh110 fluorescence, flagging false Apaf-1 inhibitors. activation (fluorescence interference), % at 20 µM. Rh110 fluorescence interference, quenched caspase reaction. 1,800 tested, under 10 active. shares compounds with Apaf1 inhib;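 active = signal rise of 40% or more at 20 µM, treated as a fluorescence artifact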
Apaf1 inh interf: Apaf-1 inhibitor counter-screen fluorescence artifact. 460 tested, under 10 active. fluorescence interference counterscreen, Apaf-1 assay format. shares compounds with Apaf1 inhib. AID 588538. IC50, µM; call rule not given here
PAFAH2 FP conf: PAFAH2 (human) inhibition, confirmed; shares compounds with PAFAH2 FP inh; recombinant PAFAH2, FP-rhodamine activity probe, fluorescence polarization; inhibition, % at 3.39 µM; 65% of 2,300 active;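 active = mean inhibition over three repeats above a set limit taken from the earlier primary screen, cut at about 30% in these data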;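 also: inhibitor blocks binding of rhodamine activity probe so polarization falls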
PAFAH1B3 conf FP: confirmation of human PAFAH1B3 inhibitors; recombinant PAFAH1B3, FP-Rh activity-based probe, fluorescence polarization; inhibition, % at 3.39 µM; 30% of 390 active; shares compounds with PAFAH1B3 FP inh; AID 493032;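 active = average inhibition over triplicate runs above the hit cutoff set in the earlier primary screen, cut at about 25% in these data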
Each line names hits and unclear results; the compound was inactive in the other large screens (follow-up assays come after a bar, where shown). An excerpt weighted towards active compounds, which were near 3.1% of everything screened.

Cc1ccc(C(=O)OCC(=O)NCCC2=CCCCC2)s1	PAFAH2 FP inh 61 | PAFAH2 FP conf 60
C/C(=N\NC(=O)C1CCCC1)c1ccc(Cl)cc1Cl	none (no result: pPAFAH FP inh)
COc1ccc(C(CNC(=O)c2cccn2C)N2CCOCC2)cc1 (stereo not drawn)	Apaf1 inhib 47 | Apaf-1 inh conf inactive | Rh110 interf inh inactive
NC(N)=N/N=C/c1ccccc1	none
COc1cccc2cc(C(=O)NC(C)c3ccccc3)c(=O)oc12 (stereo not drawn)	none
COc1ccc(-c2noc(CNC(=O)c3ccoc3C)n2)cc1OC	none
O=C(COC(=O)C1CC2C=CC1C2)NCc1ccccc1Cl (stereo not drawn)	PAFAH2 FP inh 45 | PAFAH2 FP conf 44
COc1ccc(/C=C/C(=O)NNC(=O)C(C)Oc2ccccc2F)cc1OC (stereo not drawn)	none
Nc1ccc2nn(-c3ccc(F)cc3)nc2c1	PAFAH1B3 FP inh 28, Apaf1 inhib 88 | Apaf-1 inh conf inactive | Rh110 interf inh inactive | PAFAH1B3 conf FP inactive
Cc1ccc(CNc2ccc(O)cc2)cc1	PAFAH1B3 FP inh 39, Apaf1 inhib 94 (no result: pPAFAH FP inh) | Apaf-1 inh conf inactive | Rh110 interf inh inactive | PAFAH1B3 conf FP inactive
CCCn1c(=N)c(S(=O)(=O)c2ccccc2)cc2c(=O)n3ccccc3nc21	none
Cc1nc(-c2ccc(F)cc2)c(CC(=O)N2CCN(S(=O)(=O)c3ccccc3Br)CC2)s1	none | Apaf-1 inh conf inactive | Rh110 interf inh inactive
CC(C)Cc1nnc(NC(=O)c2ccc3c(c2)OCCO3)s1	none
CCOC(=O)C1CCN(C(=O)c2cc(COc3ccc(F)cc3F)on2)CC1	none
COc1cc(/C=C2/C(=N)N3C(=NC2=O)SN=C3S(C)(=O)=O)ccc1OS(=O)(=O)c1ccc(C)cc1	none
O=C(CSC1=NS(=O)(=O)c2cc(Cl)ccc2N1)NCc1ccccc1	none
COc1ccc2oc(C(=O)N3CCN(S(=O)(=O)c4c(C)c(C)cc(C)c4C)CC3)c(C)c2c1	none (no result: pPAFAH FP inh, Apaf1 inhib)
Cn1c(=O)c2cc(NCc3ccccc3)nnc2n(C)c1=O	PAFAH1B3 FP inh 66, Apaf1 inhib 94 | Apaf-1 inh conf inactive | Rh110 interf inh inactive | PAFAH1B3 conf FP inactive
CCOc1ccc(S(=O)(=O)N2CCCC(C(=O)NC3CC3)C2)cc1Cl (stereo not drawn)	none
CCc1nnc(NC(=O)C2Cc3ccccc3CN2S(=O)(=O)CC)s1 (stereo not drawn)	none
O=C(NC1=C(NC2CCS(=O)(=O)C2)C(=O)c2ccccc2C1=O)c1ccccc1 (stereo not drawn)	PAFAH1B3 FP inh 66, Apaf1 inhib 88 | Apaf-1 inh conf 92 | Rh110 interf inh inactive | Apaf1 inh interf inactive | PAFAH1B3 conf FP 36
c1ccc(Cn2c(-c3ccco3)nc3nc4ccccc4nc32)cc1	none
Cc1ccc(NC(=O)COC(=O)/C=C/c2cccs2)c(C)c1	PAFAH2 FP inh 56 | PAFAH2 FP conf 42
CCN(CCO)c1ncnc2c1sc1nc(C(C)C)c3c(c12)CC(C)(C)OC3	none
Nc1cc2nsnc2cc1Br	PAFAH2 FP inh 56, PAFAH1B3 FP inh 59, PAFAH1B2 FP inh 43, Apaf1 inhib 98 | Apaf-1 inh conf 99 | Rh110 interf inh inactive | Apaf1 inh interf inactive
CCOc1ccc(/C=C/C(=O)OCC(=O)Nc2cccc(S(=O)(=O)N3CCCC3)c2)cc1	none
COc1ccc(C(CCN2CCCC2)c2c(OC)cc(OC)c3c(-c4ccccc4)cc(=O)oc23)cc1 (stereo not drawn)	none
C=CCn1c(N)c(C(=O)NCC2CCCO2)c2nc3ccccc3nc21 (stereo not drawn)	PAFAH1B3 FP inh 26, Apaf1 inhib 78 | Apaf-1 inh conf inactive | Rh110 interf inh inactive | PAFAH1B3 conf FP inactive
CC(O)[C@H]1CNC(=O)C(=O)N1CC(C)(C)C (stereo partly drawn)	none
NC1(C#Cc2ccc3oc(=O)c(-n4cc(-c5ccsc5)nn4)cc3c2)CCCCC1	Apaf1 inhib 48 | Apaf-1 inh conf inactive | Rh110 interf inh inactive
CC(=O)c1cccc(S(=O)(=O)NCCC(=O)O)c1	none
CC1CN(S(=O)(=O)c2cccc(C(=O)N(CCc3ccccc3)Cc3ccccc3)c2)CC(C)O1 (stereo not drawn)	Apaf1 inhib 45.3 | Apaf-1 inh conf inactive | Rh110 interf inh inactive
COc1cccc(CN(C)C(=O)c2cc(S(=O)(=O)N3CCCCCC3)ccc2OC)c1	Apaf1 inhib 50.6 | Apaf-1 inh conf inactive | Rh110 interf inh inactive
C[C@@H](N)C(=O)NC[C@H]1O[C@@H](n2cnc3c(N)ncnc32)[C@H](O)[C@@H]1O	none
O=C(Cc1ncc(C(F)(F)F)cc1Cl)NNc1cccc(F)n1	none
O=C(NCC1CCCO1)c1nn2c(C(F)(F)F)cc(-c3ccc(Br)o3)nc2c1Br (stereo not drawn)	none
Clc1ccc(-c2cn3nc4c(nc3n2)CCCC4)cc1	Apaf1 inhib 65 | Apaf-1 inh conf 53 | Rh110 interf inh inactive | Apaf1 inh interf inactive
CCN1CCN(c2ccccc2NC(=O)c2ccc(-n3cccn3)cc2)CC1	none
CN1CCN(c2ccc(NC(=O)COc3ccccc3)cc2Cl)CC1	Apaf1 inhib 49 (no result: pPAFAH FP inh) | Apaf-1 inh conf inactive | Rh110 interf inh inactive
O=C1c2ccccc2C(=O)c2c1oc(C(F)(F)F)c2C(=O)c1ccccc1	PAFAH1B3 FP inh 40, Apaf1 inhib 79 | Apaf-1 inh conf 85 | Rh110 interf inh inactive | Apaf1 inh interf inactive | PAFAH1B3 conf FP 27
COc1ccc(-n2c(N)c(C(=O)NCC3CCCO3)c3nc4ccccc4nc32)c(OC)c1 (stereo not drawn)	Apaf1 inhib 66 | Apaf-1 inh conf inactive | Rh110 interf inh inactive
COc1ccc(NC2CC(=O)N(c3cccc(C)c3)C2=O)cc1 (stereo not drawn)	PAFAH2 FP inh 47 | PAFAH2 FP conf inactive
CC1CCN(S(=O)(=O)c2ccc(C(=O)NNC(=O)C3CC3)cc2)CC1	none
CCc1cc[n+](C2=C([O-])c3ccccc3C(=O)/C2=N\S(=O)(=O)c2cccs2)cc1	PAFAH1B3 FP inh 41, Apaf1 inhib 68 | Apaf-1 inh conf 64 | Rh110 interf inh inactive | Apaf1 inh interf inactive | PAFAH1B3 conf FP 31
Cc1ccc(S(=O)(=O)/N=C2\C(=O)c3ccccc3C([O-])=C2n2cc[n+](CCC(C)C)c2)cc1	PAFAH1B3 FP inh 26, Apaf1 inhib 57 | Apaf-1 inh conf 68 | Rh110 interf inh inactive | Apaf1 inh interf inactive | PAFAH1B3 conf FP inactive
Cc1[nH]c(C)c(S(=O)(=O)N2CCN(c3ccc(Cl)cc3)CC2)c1C(=O)N1CCCC1	none
